Among the data in ChEMBL document CHEMBL1125310, “(R)-2-(3-mercapto-2(S)-methyl-1-oxo-propoxy)-3-(methylthio)propanoic acid, the first ultra-short-acting angiotensin converting enzyme inhibitor” (J Med Chem, 1992) are half-life, IC50 and inhibition values, retold here.

Bounds are passed on as bounds.

A short description of data set [1]: Half-life (hydrolysis) in human blood. It counts as ADME.
Data set [2] deals with T1, Angiotensin-converting enzyme (Oryctolagus cuniculus) (UniProt P12822).
T1 sequence (whole entry): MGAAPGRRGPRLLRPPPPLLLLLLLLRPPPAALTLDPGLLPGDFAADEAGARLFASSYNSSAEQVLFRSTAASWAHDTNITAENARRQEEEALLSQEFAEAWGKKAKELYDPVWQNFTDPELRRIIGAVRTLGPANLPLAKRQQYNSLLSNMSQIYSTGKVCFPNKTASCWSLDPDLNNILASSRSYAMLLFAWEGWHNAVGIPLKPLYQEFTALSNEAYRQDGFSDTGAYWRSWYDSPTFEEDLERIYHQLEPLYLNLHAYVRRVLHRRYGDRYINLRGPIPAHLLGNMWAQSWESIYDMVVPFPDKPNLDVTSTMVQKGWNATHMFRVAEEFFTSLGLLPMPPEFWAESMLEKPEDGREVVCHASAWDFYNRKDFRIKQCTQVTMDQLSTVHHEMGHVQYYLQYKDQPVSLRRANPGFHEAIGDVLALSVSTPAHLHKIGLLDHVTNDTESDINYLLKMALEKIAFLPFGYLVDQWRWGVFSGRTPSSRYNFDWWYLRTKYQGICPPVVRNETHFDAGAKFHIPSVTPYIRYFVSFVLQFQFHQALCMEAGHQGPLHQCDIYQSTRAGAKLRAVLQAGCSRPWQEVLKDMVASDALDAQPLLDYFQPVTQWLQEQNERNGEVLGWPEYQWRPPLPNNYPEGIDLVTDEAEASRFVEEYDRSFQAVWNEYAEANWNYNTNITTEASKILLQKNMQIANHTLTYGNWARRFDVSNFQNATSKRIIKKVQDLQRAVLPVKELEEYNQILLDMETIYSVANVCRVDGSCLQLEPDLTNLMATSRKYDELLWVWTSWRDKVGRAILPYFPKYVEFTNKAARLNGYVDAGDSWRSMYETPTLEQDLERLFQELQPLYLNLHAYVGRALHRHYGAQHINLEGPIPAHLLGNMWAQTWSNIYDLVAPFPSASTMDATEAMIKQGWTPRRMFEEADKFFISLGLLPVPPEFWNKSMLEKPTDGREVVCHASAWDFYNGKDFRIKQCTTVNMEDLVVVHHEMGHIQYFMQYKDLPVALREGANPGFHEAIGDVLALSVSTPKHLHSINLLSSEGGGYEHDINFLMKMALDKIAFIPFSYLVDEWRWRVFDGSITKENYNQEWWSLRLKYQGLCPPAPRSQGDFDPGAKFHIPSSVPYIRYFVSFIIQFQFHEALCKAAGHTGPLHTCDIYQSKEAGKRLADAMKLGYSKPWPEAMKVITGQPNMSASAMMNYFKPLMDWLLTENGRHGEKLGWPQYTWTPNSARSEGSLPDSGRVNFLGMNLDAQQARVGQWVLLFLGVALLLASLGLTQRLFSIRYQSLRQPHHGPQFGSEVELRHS
In words: Inhibitory activity towards purified rabbit lung Angiotensin I converting enzyme. In short, it runs like this:
(§1)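 Purified rabbit lung ACE was used, following a published method with two changes: Zn2+ (20 μM) was added to the purified enzyme, and the substrate was radiolabeled. The read-out was inhibition of enzyme activity.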

For data set [3], the target named is T1, Angiotensin-converting enzyme (Oryctolagus cuniculus). Nature of the data set: Inhibitory activity towards purified rabbit lung angiotensin I converting enzyme. In short, it runs like this:
as §1

Data set [4] shares this target. Nature of the data set: Inhibitory activity towards purified rabbit lung angiotensin I converting enzyme at 10 e-4 M.
Data set [5] has the same target. Nature of the data set: Inhibitory activity towards purified rabbit lung angiotensin I converting enzyme; no inhibition at 10 e-5 M.

What is called half-life is how long it takes for the measured level to halve. For orientation: IC50 means the midpoint of a concentration-inhibition curve. For `C[C@H](CS)C(=O)O[C@@H](CSCc1ccccc1)C(=O)O`, the half-life in data set [1] was above 60 min. The molecule further registered a half-maximal inhibitory concentration (IC50) in data set [2] of 3.2 nM.

As to `C[C@H](CS)C(=O)O[C@@H](Cc1ccccc1)C(=O)O`, the half-life in data set [1] worked out at 23 min. The molecule also registered an IC50 in data set [2] of 10.6 nM.

Molecule `C[C@H](CS)C(=O)OCC(=O)O` came in with an IC50 in data set [3] of 123 nM. This molecule came in with a half-life in data set [1] of 53 min.

As for `C[C@H](CS)C(=O)N1CCC[C@H]1C(=O)O`, half-maximal inhibition in data set [2] (IC50) was put at 2.7 nM.

Regarding `C[C@H](CS)C(=O)N[C@@H](Cc1ccccc1)C(=O)O`, in data set [1], the half-life is above 60 min. The concentration for half-maximal inhibition (IC50) in data set [2] stood at 84.7 nM.

For the molecule `C[C@H](CS)C(=O)O[C@@H](CSC1CCCC1)C(=O)O`, the half-life in data set [1] stood at 27 min. The same molecule registered a concentration for half-maximal inhibition (IC50) in data set [2] of 1.8 nM.

Broadly, the inhibition is the relative decrease from the control value, in per cent. The molecule `C[C@H](CS)C(=O)O` gave an inhibition in data set [4] of 30%.

Molecule `CCC(CC)SC[C@H](OC(=O)[C@H](C)CS)C(=O)O` came in with an IC50 in data set [3] of 2 nM. Further, the half-life in data set [1] was 37 min.

The molecule `CSC[C@H](OC(=O)[C@H](C)CS)C(=O)O` came in with an IC50 in data set [3] of 5.7 nM. In data set [1], this molecule displayed a half-life of 14 min.

As for `CC(C)SC[C@H](OC(=O)[C@H](C)CS)C(=O)O`, in data set [3], 2.8 nM corresponded to half-maximal inhibition (IC50). For the same molecule, the half-life in data set [1] came to 20 min.

In the case of `CSC[C@H](O)C(=O)O`, in data set [5], the inhibition entry was “no inhibition at 10 e-5 M”.
